Active and inactive are the calls of the source. The rule behind the calls is not given here.
Columns and labels:
MM1.S = test: Antiproliferative activity against human MM1S cells after 72 hrs by CCK8 or SRB assay; type: functional, cell-based
Summary of the method: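 IC50 against MM.1S cell proliferation was taken as the mean of three independent experiments, each run in triplicate, reported with SEM.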

[1] = molecular target: T1, Bromodomain-containing protein 4 (Homo sapiens, UniProt O60885); test: Displacement of 5-FITC labelled (+)-JQ1 from His6-tagged human BRD4 bromodomain 1 expressed in Escherichia coli BL21(DE3) )-codon plus-RIL cells incubated for 4 hrs in dark condition by fluorescence anisotropy binding assay
[2] = molecular target: Bromodomain-containing protein 2 (Homo sapiens) (UniProt P25440); test: Inhibition of BRD2 bromodomain 2 (unknown origin)
Sequence of Bromodomain-containing protein 2 (Homo sapiens) (P25440 whole entry, looked up): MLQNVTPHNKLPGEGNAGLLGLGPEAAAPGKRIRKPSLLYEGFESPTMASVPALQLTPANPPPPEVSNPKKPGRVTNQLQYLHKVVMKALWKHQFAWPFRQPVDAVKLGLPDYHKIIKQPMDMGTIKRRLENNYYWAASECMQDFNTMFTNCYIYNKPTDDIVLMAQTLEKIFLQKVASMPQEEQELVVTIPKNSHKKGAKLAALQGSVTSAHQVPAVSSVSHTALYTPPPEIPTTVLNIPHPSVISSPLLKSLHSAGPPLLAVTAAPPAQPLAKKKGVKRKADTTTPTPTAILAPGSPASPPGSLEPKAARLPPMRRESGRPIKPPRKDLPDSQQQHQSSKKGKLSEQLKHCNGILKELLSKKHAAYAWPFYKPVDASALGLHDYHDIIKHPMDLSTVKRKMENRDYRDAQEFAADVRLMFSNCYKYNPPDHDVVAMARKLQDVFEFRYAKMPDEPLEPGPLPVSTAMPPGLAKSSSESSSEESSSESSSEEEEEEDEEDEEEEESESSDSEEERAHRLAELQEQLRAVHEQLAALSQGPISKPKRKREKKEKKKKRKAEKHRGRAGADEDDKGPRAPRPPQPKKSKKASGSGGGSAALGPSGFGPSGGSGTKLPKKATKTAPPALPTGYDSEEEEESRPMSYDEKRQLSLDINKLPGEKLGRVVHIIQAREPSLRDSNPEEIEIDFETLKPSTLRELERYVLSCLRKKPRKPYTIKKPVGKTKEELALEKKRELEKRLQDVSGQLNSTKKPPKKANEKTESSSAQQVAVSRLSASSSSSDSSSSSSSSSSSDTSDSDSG
Summary of the method: (§1)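 Bromodomain binding panel (32 bromodomains) screened at 1 μM; primary binding read-out reported as percent of control, lower values meaning stronger binding.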

[3] = molecular target: T1, Bromodomain-containing protein 4; test: Inhibition of BRD4 bromodomain 2 (unknown origin)
[4] = molecular target: Histone acetyltransferase p300 (Homo sapiens) (UniProt Q09472); test: Inhibition of EP300 (unknown origin) at 1 uM; summary of the method: as §1
Sequence of Histone acetyltransferase p300 (Homo sapiens) (Q09472 whole entry): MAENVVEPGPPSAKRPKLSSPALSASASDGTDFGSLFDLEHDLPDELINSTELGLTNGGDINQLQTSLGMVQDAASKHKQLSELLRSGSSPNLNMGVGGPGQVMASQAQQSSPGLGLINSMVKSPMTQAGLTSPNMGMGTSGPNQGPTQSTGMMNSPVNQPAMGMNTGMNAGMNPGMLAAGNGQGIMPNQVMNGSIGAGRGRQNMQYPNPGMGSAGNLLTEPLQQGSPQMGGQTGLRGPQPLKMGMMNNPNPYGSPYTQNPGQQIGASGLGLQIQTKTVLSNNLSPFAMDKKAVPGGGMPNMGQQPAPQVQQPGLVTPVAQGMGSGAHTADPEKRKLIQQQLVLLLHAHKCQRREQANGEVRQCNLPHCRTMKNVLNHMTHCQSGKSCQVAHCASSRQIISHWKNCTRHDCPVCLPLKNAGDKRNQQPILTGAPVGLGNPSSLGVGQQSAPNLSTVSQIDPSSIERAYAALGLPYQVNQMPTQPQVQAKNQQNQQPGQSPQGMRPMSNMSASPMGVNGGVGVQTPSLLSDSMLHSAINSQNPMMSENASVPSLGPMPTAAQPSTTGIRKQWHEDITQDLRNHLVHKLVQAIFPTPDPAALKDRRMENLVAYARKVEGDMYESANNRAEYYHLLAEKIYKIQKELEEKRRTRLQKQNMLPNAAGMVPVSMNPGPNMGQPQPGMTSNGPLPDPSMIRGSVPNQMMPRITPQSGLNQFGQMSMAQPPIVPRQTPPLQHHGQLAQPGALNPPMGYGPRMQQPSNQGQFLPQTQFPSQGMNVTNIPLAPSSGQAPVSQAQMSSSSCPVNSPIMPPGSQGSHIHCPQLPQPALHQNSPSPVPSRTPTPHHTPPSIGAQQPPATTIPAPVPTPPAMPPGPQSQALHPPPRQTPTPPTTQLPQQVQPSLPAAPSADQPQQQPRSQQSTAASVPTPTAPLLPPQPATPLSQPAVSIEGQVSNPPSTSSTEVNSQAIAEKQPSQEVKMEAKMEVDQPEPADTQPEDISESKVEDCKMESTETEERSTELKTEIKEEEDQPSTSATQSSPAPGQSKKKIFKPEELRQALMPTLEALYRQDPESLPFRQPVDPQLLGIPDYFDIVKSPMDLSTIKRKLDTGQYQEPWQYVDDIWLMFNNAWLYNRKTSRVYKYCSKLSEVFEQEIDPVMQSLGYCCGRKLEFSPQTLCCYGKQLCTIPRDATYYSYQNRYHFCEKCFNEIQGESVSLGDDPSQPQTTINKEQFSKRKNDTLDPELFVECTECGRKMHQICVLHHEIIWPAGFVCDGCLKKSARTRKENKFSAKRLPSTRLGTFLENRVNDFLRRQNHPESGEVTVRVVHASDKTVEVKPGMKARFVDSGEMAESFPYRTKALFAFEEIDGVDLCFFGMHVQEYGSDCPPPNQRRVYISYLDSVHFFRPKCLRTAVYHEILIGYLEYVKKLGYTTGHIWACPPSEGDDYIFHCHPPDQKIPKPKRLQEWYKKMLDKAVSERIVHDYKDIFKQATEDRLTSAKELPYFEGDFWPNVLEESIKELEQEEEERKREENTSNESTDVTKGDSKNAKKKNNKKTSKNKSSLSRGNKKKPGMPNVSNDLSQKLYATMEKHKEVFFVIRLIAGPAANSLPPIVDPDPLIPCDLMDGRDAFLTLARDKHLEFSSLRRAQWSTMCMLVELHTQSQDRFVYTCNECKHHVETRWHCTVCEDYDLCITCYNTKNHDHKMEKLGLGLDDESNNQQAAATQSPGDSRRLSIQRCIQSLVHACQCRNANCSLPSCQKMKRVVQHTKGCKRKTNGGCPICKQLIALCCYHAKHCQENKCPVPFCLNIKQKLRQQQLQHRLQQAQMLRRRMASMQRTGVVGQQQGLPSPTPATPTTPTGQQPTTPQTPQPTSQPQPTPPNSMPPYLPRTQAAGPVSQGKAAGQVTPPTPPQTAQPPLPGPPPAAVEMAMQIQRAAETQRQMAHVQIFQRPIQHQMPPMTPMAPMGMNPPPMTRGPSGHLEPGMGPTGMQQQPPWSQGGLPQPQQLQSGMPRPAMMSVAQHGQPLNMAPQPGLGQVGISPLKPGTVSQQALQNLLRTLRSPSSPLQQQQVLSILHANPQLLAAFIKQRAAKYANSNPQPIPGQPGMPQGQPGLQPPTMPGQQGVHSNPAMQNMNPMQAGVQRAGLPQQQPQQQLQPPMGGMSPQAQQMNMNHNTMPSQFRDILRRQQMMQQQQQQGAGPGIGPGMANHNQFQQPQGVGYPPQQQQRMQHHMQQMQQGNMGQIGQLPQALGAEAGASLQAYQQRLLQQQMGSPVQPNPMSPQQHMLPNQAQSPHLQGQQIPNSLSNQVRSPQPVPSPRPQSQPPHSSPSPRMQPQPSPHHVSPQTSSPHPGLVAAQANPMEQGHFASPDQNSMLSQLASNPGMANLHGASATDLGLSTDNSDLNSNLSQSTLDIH

[5] = molecular target: T1, Bromodomain-containing protein 4; test: Inhibition of BRD4 bromodomain 1 (unknown origin)
Summary of the method: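 BRD4 BD1 (His6-tagged, E. coli BL21(DE3)-expressed, Ni-NTA purified) at 10 nM with 5 nM FITC-labelled (+)-JQ1 tracer; 50 mM HEPES pH 7.4, 150 mM NaCl, 0.5 mM CHAPS, DMSO 2‰ final; graded inhibitor; 4 h dark equilibration at room temperature; fluorescence anisotropy read (ex 485/em 530 nm). IC50 from two independent experiments in duplicate, mean ± SEM.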

[6] = molecular target: Bromodomain-containing protein 2 (Homo sapiens) (UniProt P25440); test: Inhibition of BRD2 bromodomain 1 (unknown origin)
HuTu80 = test: Antiproliferative activity against human HuTu 80 cells after 72 hrs by CCK8 or SRB assay; type: functional, cell-based
BT-549 = test: Antiproliferative activity against human BT549 cells after 72 hrs by CCK8 or SRB assay; type: functional, cell-based
MDA-MB-468 = test: Antiproliferative activity against human MDA-MB-468 cells after 72 hrs by CCK8 or SRB assay; type: functional, cell-based
Hep 3B2 = test: Antiproliferative activity against human Hep3B cells after 72 hrs by CCK8 or SRB assay; type: functional, cell-based
MV4-11 = test: Antiproliferative activity against human MV4-11 cells after 72 hrs by CCK8 or SRB assay; type: functional, cell-based
MDA-MB-436 = test: Antiproliferative activity against human MDA-MB-436 cells after 72 hrs by CCK8 or SRB assay; type: functional, cell-based
Homo sapiens = organism: Homo sapiens; test: Antiproliferative activity against human TY82 cells after 72 hrs by CCK8 or SRB assay; type: functional, cell-based
RKO = test: Antiproliferative activity against human RKO cells after 72 hrs by CCK8 or SRB assay; type: functional, cell-based
AGS = test: Antiproliferative activity against human AGS cells after 72 hrs by CCK8 or SRB assay; type: functional, cell-based
SW-620 = test: Antiproliferative activity against human SW620 cells after 72 hrs by CCK8 or SRB assay; type: functional, cell-based
KG-1 = test: Antiproliferative activity against human KG1 cells after 72 hrs by CCK8 or SRB assay; type: functional, cell-based
HT-29 = test: Antiproliferative activity against human HT-29 cells after 72 hrs by CCK8 or SRB assay; type: functional, cell-based
SK-OV-3 = test: Antiproliferative activity against human SKOV3 cells after 72 hrs by CCK8 or SRB assay; type: functional, cell-based
NCI-H522 = test: Antiproliferative activity against human NCI-H522 cells after 72 hrs by CCK8 or SRB assay; type: functional, cell-based
A549 = test: Antiproliferative activity against human A549 cells after 72 hrs by CCK8 or SRB assay; type: functional, cell-based
NCI-H1299 = test: Antiproliferative activity against human NCI-H1299 cells after 72 hrs by CCK8 or SRB assay; type: functional, cell-based
[7] = Cmax in ICR mouse at 10 mg/kg, po administered via gavage measured after 0.25 to 24 hrs by UPLC/MS analysis; type: ADME, organism-based; set-up: dose 10 mg/kg, route oral; details: in vivo
Summary of the method: (§2)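 Male ICR mice dosed orally in 1% DMSO/0.5% HPMC vehicle; plasma or brain drug levels used to derive Tmax, Cmax, AUC0-t, AUC0-inf and T1/2.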

[8] = Half life in ICR mouse at 10 mg/kg, po administered via gavage measured after 0.25 to 24 hrs by UPLC/MS analysis; type: ADME, organism-based; details: in vivo; summary of the method: as §2
[9] = AUC (0 to infinity) in ICR mouse at 10 mg/kg, po administered via gavage measured after 0.25 to 24 hrs by UPLC/MS analysis; type: ADME, organism-based; set-up: dose 10 mg/kg, route oral, time infinity; details: in vivo
Summary of the method: (§3)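 Male ICR mice were dosed orally in 1% DMSO/0.5% HPMC vehicle. Plasma (and brain, where stated) concentrations gave Tmax, Cmax, T1/2, AUC0-t and AUC0-inf.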

[10] = AUC (0 to t) in ICR mouse at 10 mg/kg, po administered via gavage measured after 0.25 to 24 hrs by UPLC/MS analysis; type: ADME, organism-based; set-up: time 0.25-24 hr, dose 10 mg/kg, route oral; details: in vivo; summary of the method: as §3
[11] = Tmax in ICR mouse at 10 mg/kg, po administered via gavage measured after 0.25 to 24 hrs by UPLC/MS analysis; type: ADME, organism-based; details: in vivo
Summary of the method: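 Male ICR mice dosed orally (3, 10 or 100 mg/kg, per line) in 1% DMSO/0.5% HPMC vehicle; plasma drug levels measured.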

Compound: Cc1ccc(-n2nc(C(=O)N3CCN(C)CC3)nc2-c2ccc3c(c2)N(C2CCCC2)[C@H](C)C(=O)N3C)c(C)c1
- IC50 (MM1.S): 17.8 nM
- IC50 [1]: 4.5 nM

Compound: Cc1ccc(-n2nc(C(=O)N3CCN(C4CC4)CC3)nc2-c2ccc3c(c2)N(C2CCCC2)[C@H](C)C(=O)N3C)cc1
- IC50 (MM1.S): 87.5 nM
- IC50 [1]: 5.9 nM

Compound: Cc1ccc(-n2nc(C(=O)N3CCN4CCCC4C3)nc2-c2ccc3c(c2)N(C2CCCC2)[C@H](C)C(=O)N3C)cc1 (stereo partly drawn)
- inhibition [2]: Active
- inhibition [3]: Active
- IC50 (MM1.S): 6.4 nM
- inhibition [4]: inactive
- IC50 [1]: 8.7 nM
- inhibition [5]: Active
- inhibition activity call (active/inactive) [6]: Active

Compound: Cc1ccc(-n2nc(C(=O)N3CCCN(C)CC3)nc2-c2ccc3c(c2)N(C2CCCC2)[C@H](C)C(=O)N3C)cc1
- inhibition [2]: Active
- inhibition [3]: Active
- IC50 (MM1.S): 8 nM
- inhibition [4]: inactive
- inhibition [5]: Active
- inhibition activity call (active/inactive) [6]: Active

Compound: Cc1sc2c(c1C)C(c1ccc(Cl)cc1)=N[C@@H](CC(=O)OC(C)(C)C)c1nnc(C)n1-2
- Activity (HuTu80): Active
- Activity (BT-549): Active
- Activity (MDA-MB-468): Active
- Activity (Hep 3B2): Active
- Activity (MV4-11): Active
- Activity (MDA-MB-436): Active
- Activity (Homo sapiens): Active
- Activity (RKO): Active
- Activity (AGS): Active
- Activity (SW-620): Active
- Activity (KG-1): Active
- Activity (HT-29): Active
- Activity (SK-OV-3): Active
- Activity (NCI-H522): Active
- Activity (A549): Active
- Activity (NCI-H1299): Active

Compound: Cc1ccc(-n2nc(C(=O)N3C[C@@H](N)C4(CC4)C3)nc2-c2ccc3c(c2)N(C2CCCC2)[C@H](C)C(=O)N3C)cc1
- IC50 (MM1.S): 43.5 nM
- IC50 [1]: 6.1 nM

Compound: Cc1ccc(-n2nc(C(=O)N3C[C@@H](NC(=O)OC(C)(C)C)C4(CC4)C3)nc2-c2ccc3c(c2)N(C2CCCC2)[C@H](C)C(=O)N3C)cc1
- IC50 (MM1.S): 485 nM
- IC50 [1]: 9.6 nM

Compound: Cc1onc(-c2ccccc2)c1-c1ccc2c(c1)N(C1CCCC1)[C@H](C)C(=O)N2C
- IC50 [1]: 100 nM

Compound: Cc1ccc(N2C(=O)CSC2c2ccc3c(c2)N(C2CC2)C(C)C(=O)N3C)cc1 (stereo not drawn)
- IC50 [1]: 142 nM

Compound: CCN1CCN(C(=O)c2nc(-c3ccc4c(c3)N(C3CCCC3)[C@H](C)C(=O)N4C)n(-c3ccc(C)cc3)n2)CC1
- IC50 (MM1.S): 25.1 nM
- IC50 [1]: 5.8 nM

Compound: C[C@@H]1C(=O)N(C)c2ccc(-c3nc(C(=O)N4CCN(C)CC4)nn3-c3ccccc3)cc2N1C1CCCC1
- IC50 (MM1.S): 60.1 nM
- IC50 [1]: 7.1 nM

Compound: Cc1ccc(-n2nc(C(=O)N3CCN(C(C)C)CC3)nc2-c2ccc3c(c2)N(C2CCCC2)[C@H](C)C(=O)N3C)cc1
- IC50 (MM1.S): 125 nM
- IC50 [1]: 4.8 nM

Compound: Cc1ccc(-n2nc(C(=O)N3CC4CCC(C3)N4C)nc2-c2ccc3c(c2)N(C2CCCC2)[C@H](C)C(=O)N3C)cc1
- inhibition [2]: Active
- inhibition [3]: Active
- IC50 (MM1.S): 10.1 nM
- inhibition [4]: inactive
- IC50 [1]: 4.6 nM
- inhibition [5]: Active
- inhibition activity call (active/inactive) [6]: Active

Compound: C[C@@H]1C(=O)N(C)c2ccc(-c3nc(C(=O)N4CCN(C)CC4)nn3-c3ccc(Cl)cc3)cc2N1C1CCCC1
- IC50 (MM1.S): 48.5 nM
- IC50 [1]: 6.8 nM

Compound: Cc1ccc(-n2nc(C(=O)N(C)CCN(C)C)nc2-c2ccc3c(c2)N(C2CCCC2)[C@H](C)C(=O)N3C)cc1
- inhibition [2]: Active
- inhibition [3]: Active
- IC50 (MM1.S): 16.2 nM
- inhibition [4]: inactive
- IC50 [1]: 7 nM
- inhibition [5]: Active
- inhibition activity call (active/inactive) [6]: Active

Compound: Cc1ccc(-n2nnnc2-c2ccc3c(c2)N(C2CCCC2)C(C)C(=O)N3C)cc1 (stereo not drawn)
- IC50 (MM1.S): 1230 nM
- IC50 [1]: 9.5 nM

Compound: Cc1ccc(-n2nc(C(=O)N3C4CCC3CN(C)C4)nc2-c2ccc3c(c2)N(C2CCCC2)[C@H](C)C(=O)N3C)cc1
- inhibition [2]: Active
- inhibition [3]: Active
- IC50 (MM1.S): 7.9 nM
- inhibition [4]: inactive
- IC50 [1]: 6.6 nM
- inhibition [5]: Active
- inhibition activity call (active/inactive) [6]: Active

Compound: Cc1ccc(-n2nc(C(=O)N3CCC4(CCOC4)CC3)nc2-c2ccc3c(c2)N(C2CCCC2)[C@H](C)C(=O)N3C)cc1
- IC50 (MM1.S): 485 nM
- IC50 [1]: 7.9 nM

Compound: Cc1ccc(-n2nc(C(=O)N3CCN(C)CC3)nc2-c2ccc3c(c2)N(C2CCCC2)[C@H](C)C(=O)N3C)cc1F
- Cmax [7]: 4970 ng/mL
- half-life [8]: 90 min
- AUC(0-inf) [9]: 8360 ng·h/mL
- inhibition [2]: Active
- inhibition [3]: Active
- IC50 (MM1.S): 13 nM
- AUC(0-t) [10]: 8150 ng·h/mL
- inhibition [4]: inactive
- Tmax [11]: 18 min
- IC50 [1]: 4.2 nM
- inhibition [5]: Active
- inhibition activity call (active/inactive) [6]: Active

Compound: Cc1ccc(-n2nc(C(=O)N3CCC4(CCCC4)CC3)nc2-c2ccc3c(c2)N(C2CCCC2)[C@H](C)C(=O)N3C)cc1
- IC50 (MM1.S): 2400 nM
- IC50 [1]: 27.2 nM

Compound: Cc1ccc(-n2nnnc2-c2ccc3c(c2)N(C2CC2)C(C)C(=O)N3C)cc1 (stereo not drawn)
- IC50 (MM1.S): 47.7 nM
- IC50 [1]: 14.4 nM

— ChEMBL document CHEMBL4414574, “Structure-Based Discovery and Development of a Series of Potent and Selective Bromodomain and Extra-Terminal Protein Inhibitors” (J Med Chem, 2019)
